Test results taken from ChEMBL document CHEMBL1122671, “Anticonvulsant activity of some 4-aminobenzamides” (J Med Chem, 1984).
Activity calls are given as the source filed them.

Legend:
Mus musculus [1] = test: Anticonvulsant activity against MES (maximal electroshock) induced seizure in mice at 4 hr; +++ indicates activity at 100 mg/kg.; assay type: functional, organism-based; set-up: dose 100 mg/kg
Method in brief: (§1)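 Male Carworth Farms number-one mice received the compound ip in 30% polyethylene glycol 400. Doses were 30, 100 and 300 mg/kg, with 600 mg/kg in some cases. Maximal electroshock seizure protection was scored at 30 min and 4 h after dosing. Activity is coded by the lowest effective dose.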

Mus musculus [2] = species: Mus musculus; test: Evaluation of inhibitory activity aagainst MES induced convulsions in mice.; assay type: functional
Method in brief: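 Quantitative MES test in male Carworth Farms number-one mice. Compound in 30% polyethylene glycol 400, given ip at graded doses. Median effective dose (ED50) read by the graphical method.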

Mus musculus [3] = species: Mus musculus; test: Evaluation of neurologic deficit by rotarod procedure in mice; assay type: functional
Method in brief: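 Male Carworth Farms number-one mice were dosed ip (30% PEG 400 vehicle) and placed on a 1-in. knurled plastic rod rotating at 6 rpm. Neurotoxicity meant failure to stay on the rod for 1 min. TD50 was determined graphically.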

Mus musculus [4] = test: Anticonvulsant activity against scMet (subcutaneous metrazole) induced seizure in mice at 4 hr; ++ indicates activity at 300 mg/kg.; assay type: functional, organism-based; set-up: dose 300 mg/kg
Mus musculus [5] = test: Anticonvulsant activity against MES (maximal electroshock) induced seizure in mice at 30 min; +++ = Activity at 100 mg/kg.; assay type: functional, organism-based; set-up: dose 100 mg/kg; method in brief: as §1
[6] = Protective index (PI) which is defined as the ratio of TD50 to the ED50 (ScMet).; assay type: functional
Method in brief: (§2)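 Both values come from ip dosing in 30% PEG 400 to male Carworth Farms number-one mice and were derived by the graphical method.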

Mus musculus [7] = species: Mus musculus; test: Evaluation of inhibitory activity against scMet induced convulsions in mice; assay type: functional
Mus musculus [8] = test: Evaluated for toxicity by using rotarod test in mice at 4 hr; ++ indicates activity at 300 mg/kg.; assay type: organism-based; set-up: dose 300 mg/kg; conditions: in vivo
Method in brief: (§3)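 Neurotoxicity in male Carworth Farms number-one mice dosed ip in 30% PEG 400 at 30, 100, 300 and sometimes 600 mg/kg, tested 30 min or 4 h later. Mice placed on a 1-in. knurled rod rotating at 6 rpm; toxicity means failure to stay on the rod for 1 min. Scored by the lowest toxic dose; footnotes record loss of righting reflex or lethality.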

[9] = Protective index (PI) which is defined as the ratio of TD50 to the ED50 (MES).; assay type: functional; method in brief: as §2
Mus musculus [10] = test: Evaluated for toxicity by using rotarod test at in mice 30 min; +++ indicates activity at 100 mg/kg *-Loss of righting reflex at less than 600 mg/kg; assay type: organism-based; conditions: in vivo, 0.5 h; method in brief: as §3
Mus musculus [11] = test: Anticonvulsant activity against scMet (subcutaneous metrazole) induced seizure in mice at 30 min; ++ indicates activity at 600 mg/kg.; assay type: functional, organism-based; set-up: dose 600 mg/kg
Mus musculus [12] = test: Anticonvulsant activity against MES (maximal electroshock) induced seizure in mice at 4 hr; ++ = Activity at 300 mg/kg.; assay type: functional, organism-based; set-up: dose 300 mg/kg; method in brief: as §1
Mus musculus [13] = test: Evaluated for toxicity by using rotarod test at in mice 30 min; ++ indicates activity at 300 mg/kg,*-Loss of righting reflex at less than 300 mg/kg; assay type: organism-based; conditions: in vivo, 0.5 h; method in brief: as §3
Mus musculus [14] = test: Evaluated for toxicity by using rotarod test in mice at 4 hr; + indicates activity at 600 mg/kg.; assay type: organism-based; set-up: dose 600 mg/kg; conditions: in vivo; method in brief: as §3
Mus musculus [15] = test: Anticonvulsant activity against scMet (subcutaneous metrazole) induced seizure in mice at 4 hr; ++ indicates activity at 600 mg/kg.; assay type: functional, organism-based; set-up: dose 600 mg/kg
Mus musculus [16] = test: Evaluated for toxicity by using rotarod test at in mice 30 min; - = No activity at 600 mg/kg.; assay type: organism-based; set-up: dose 600 mg/kg; conditions: in vivo, 0.5 h; method in brief: as §3
Mus musculus [17] = test: Anticonvulsant activity against scMet (subcutaneous metrazole) induced seizure in mice at 30 min; - = No activity at 600 mg/kg.; assay type: functional, organism-based; set-up: dose 600 mg/kg
Method in brief: (§4)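 Male Carworth Farms number-one mice dosed ip (30% PEG 400) at 30, 100, 300 and in some cases 600 mg/kg. Pentylenetetrazole 85 mg/kg given sc as a 0.5% solution in the posterior midline, at 30 min or 4 h. Protection means no clonic spasm of at least 5 s within 30 min. Scored by the lowest protective dose.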

Mus musculus [18] = test: Anticonvulsant activity against MES (maximal electroshock) induced seizure in mice at 30 min; + = Activity at 600 mg/kg.; assay type: functional, organism-based; set-up: dose 600 mg/kg
Method in brief: (§5)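 Male Carworth Farms number-one mice; compounds in 30% polyethylene glycol 400, given ip at 30, 100 and 300 mg/kg, some also at 600 mg/kg. Maximal electroshock challenge at 30 min or 4 h after dosing. Scored by the lowest dose giving protection (++++ 30, +++ 100, ++ 300, + 600 mg/kg; - none at 600).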

Mus musculus [19] = test: Anticonvulsant activity against scMet (subcutaneous metrazole) induced seizure in mice at 4 hr; - = No activity at 600 mg/kg.; assay type: functional, organism-based; set-up: dose 600 mg/kg; method in brief: as §4
Mus musculus [20] = test: Anticonvulsant activity against MES (maximal electroshock) induced seizure in mice at 4 hr; - = No activity at 600 mg/kg.; assay type: functional, organism-based; set-up: dose 600 mg/kg; method in brief: as §5
Mus musculus [21] = test: Evaluated for toxicity by using rotarod test in mice at 4 hr; - = No activity at 600 mg/kg.; assay type: organism-based; set-up: dose 600 mg/kg; conditions: in vivo; method in brief: as §3
Mus musculus [22] = test: Evaluated for toxicity by using rotarod test in mice at 4 hr; ++ = Activity at 300 mg/kg.; assay type: organism-based; set-up: dose 300 mg/kg; conditions: in vivo; method in brief: as §3
Mus musculus [23] = test: Anticonvulsant activity against scMet (subcutaneous metrazole) induced seizure in mice at 4 hr; ++ = Activity at 300 mg/kg.; assay type: functional, organism-based; set-up: dose 300 mg/kg
Mus musculus [24] = test: Anticonvulsant activity against MES (maximal electroshock) induced seizure in mice at 4 hr; +++ = Activity at 100 mg/kg.; assay type: functional, organism-based; set-up: dose 100 mg/kg; method in brief: as §1
Mus musculus [25] = species: Mus musculus; test: Evaluation of inhibitory activity against scMet induced convulsions in mice; NA = No activity.; assay type: functional, organism-based
Mus musculus [26] = test: Evaluated for toxicity by using rotarod test at in mice 30 min; +++ = Activity at 100 mg/kg, *-Loss of righting reflex at less than 300 mg/kg; assay type: organism-based; conditions: in vivo, 0.5 h; method in brief: as §3
Mus musculus [27] = test: Evaluated for toxicity by using rotarod test in mice at 4 hr; - = no activity observed at 600 mg/Kg; assay type: organism-based; conditions: in vivo; method in brief: as §3
Mus musculus [28] = test: Anticonvulsant activity against MES (maximal electroshock) induced seizure in mice at 4 hr; - = no activity observed at 600 mg/Kg; assay type: functional, organism-based; method in brief: as §1
Mus musculus [29] = test: Evaluated for toxicity by using rotarod test at in mice 30 min; - = no activity observed at 600 mg/Kg; assay type: organism-based; conditions: in vivo, 0.5 h; method in brief: as §3
Mus musculus [30] = test: Anticonvulsant activity against MES (maximal electroshock) induced seizure in mice at 30 min; - = no activity observed at 600 mg/Kg; assay type: functional, organism-based; method in brief: as §1
Mus musculus [31] = test: Anticonvulsant activity against scMet (subcutaneous metrazole) induced seizure in mice at 4 hr; - = no activity observed at 600 mg/Kg; assay type: functional, organism-based
Mus musculus [32] = test: Anticonvulsant activity against scMet (subcutaneous metrazole) induced seizure in mice at 30 min; - = no activity observed at 600 mg/Kg; assay type: functional, organism-based

In the case of `CN(Cc1ccccc1)C(=O)c1ccc(N)cc1`, the Activity (Mus musculus [1]) was “Activity at 100 mg/kg”, the ED50 (Mus musculus [2]) was 52.6 mg/kg and the TD50 (Mus musculus [3]) was 98.1 mg/kg. The Activity (Mus musculus [4]) was “Activity at 100 mg/kg”, the Activity (Mus musculus [5]) was “Activity at 100 mg/kg” and the PI [6] was 1.2. For the same compound, the ED50 (Mus musculus [7]) was 81.7 mg/kg, the Toxicity (Mus musculus [8]) was “activity at 100 mg/kg *-Loss of righting reflex at less than 600 mg/kg” and the PI [9] was 1.9. The Toxicity (Mus musculus [10]) was “activity at 100 mg/kg *-Loss of righting reflex at less than 600 mg/kg”.
With `CCCNC(=O)c1ccc(N)cc1` the Activity (Mus musculus [11]) was “Activity at 100 mg/kg”, the Activity (Mus musculus [12]) was “Activity at 100 mg/kg” and the Activity (Mus musculus [5]) was “Activity at 100 mg/kg”. The Toxicity (Mus musculus [13]) was “activity at 300 mg/kg,*-Loss of righting reflex at less than 300 mg/kg”, the Toxicity (Mus musculus [14]) was “activity at 300 mg/kg,*-Loss of righting reflex at less than 300 mg/kg” and the Activity (Mus musculus [15]) was “Activity at 100 mg/kg”.
For `CNC(=O)c1ccc(N)cc1`, the Toxicity (Mus musculus [16]) was “Not toxic”, the Activity (Mus musculus [17]) was “Not toxic” and the Activity (Mus musculus [18]) was “Activity at 600 mg/kg”. The Activity (Mus musculus [19]) was “Not toxic”, the Activity (Mus musculus [20]) was “Not toxic” and the Toxicity (Mus musculus [21]) was “Not toxic”.
With `Nc1ccc(C(=O)NCc2ccccc2)cc1` the Toxicity (Mus musculus [22]) was “Activity at 100 mg/kg, *-Loss of righting reflex at < 300 mg/kg”, the Activity (Mus musculus [23]) was “Activity at 100 mg/kg” and the Activity (Mus musculus [17]) was “Not toxic”. For the same compound, the Activity (Mus musculus [24]) was “Activity at 100 mg/kg”, the TD50 (Mus musculus [3]) was 83.4 mg/kg and the ED50 (Mus musculus [25]) was “inactive”. For the same compound, the PI [9] was 3.6 and the Toxicity (Mus musculus [26]) was “Activity at 100 mg/kg, *-Loss of righting reflex at < 300 mg/kg”.
With `Nc1ccc(C(=O)NC(c2ccccc2)c2ccccc2)cc1` the Toxicity (Mus musculus [27]) was “Not toxic”, the Activity (Mus musculus [28]) was “Not toxic” and the Toxicity (Mus musculus [29]) was “Not toxic”. For the same compound, the Activity (Mus musculus [30]) was “Not toxic”, the Activity (Mus musculus [31]) was “Not toxic” and the Activity (Mus musculus [32]) was “Not toxic”.
